{"data": "Experimental data of several laboratories", "target": "5-hydroxytryptamine receptor 1A (HTR1A, Homo sapiens, UniProt P08908)", "One construct used (P08908 1-422)": "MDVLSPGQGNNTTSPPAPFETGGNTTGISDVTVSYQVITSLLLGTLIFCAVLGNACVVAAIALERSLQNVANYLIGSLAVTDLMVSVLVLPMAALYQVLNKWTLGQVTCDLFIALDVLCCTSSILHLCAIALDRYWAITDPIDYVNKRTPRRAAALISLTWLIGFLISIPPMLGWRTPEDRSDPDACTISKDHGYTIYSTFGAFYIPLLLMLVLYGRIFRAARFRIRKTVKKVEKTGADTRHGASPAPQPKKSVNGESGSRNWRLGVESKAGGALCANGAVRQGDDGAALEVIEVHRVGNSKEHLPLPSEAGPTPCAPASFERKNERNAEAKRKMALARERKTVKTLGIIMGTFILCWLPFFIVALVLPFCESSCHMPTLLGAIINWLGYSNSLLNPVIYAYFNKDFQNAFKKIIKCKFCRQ", "note": "Each line is one published result; the experiments were not run side by side."}
{"SMILES": "CN1CCN(CCCOc2ccc(=O)n(-c3ccc(Cl)c(Cl)c3)n2)CC1", "assay": "ligand displacement", "setting": "1 µM", "measurement": "inhibition", "result": "20.6%"}
{"SMILES": "O=C(Nc1ccc(S(=O)(=O)N2CCC(Cl)CC2)cc1)c1ccc([N+](=O)[O-])o1", "assay": "ligand displacement, radioligand", "setting": "10 µM", "measurement": "inhibition", "result": "4%"}
{"SMILES": "CCN(CC)c1ccc(C2Nc3ccc(C(=O)c4ccccc4)cc3NC3=C2C(=O)CC(C)(C)C3)cc1 (stereo not shown)", "assay": "ligand displacement, radioligand", "setting": "10 µM", "measurement": "inhibition", "result": "22%"}
{"SMILES": "CCCCCCOc1c(OC)cc2c3c1-c1cc4c(cc1CC3N(C)CC2c1ccccc1)OCO4 (stereo not shown)", "assay": "ligand displacement, radioligand", "setting": "10 µM", "measurement": "inhibition", "result": "-13.5%"}
{"SMILES": "COc1ccc(-n2nc(OCCCN3CCCCC3)ccc2=O)cc1", "assay": "ligand displacement", "setting": "1 µM", "measurement": "inhibition", "result": "18.5%"}
{"SMILES": "COc1cc2c3c(c1OC)-c1cc4c(cc1CC3N(C)CC2c1ccccc1)OCO4 (stereo not shown)", "assay": "ligand displacement, radioligand", "setting": "10 µM", "measurement": "inhibition", "result": "< 50%"}
{"SMILES": "N#Cc1cc(Cn2c(N3CCCC3)nc3ccccc32)ccc1F", "assay": "ligand displacement", "setting": "10 µM", "measurement": "inhibition", "result": "-8.04%"}
{"SMILES": "CN([C@@H]1CCc2c(CC(=O)O)c3ccccc3n2C1)S(=O)(=O)c1ccc(F)cc1", "assay": "ligand displacement, radioligand", "setting": "10 µM", "measurement": "inhibition", "result": "15.5%"}
{"SMILES": "O=C(CCCN1CCCN(c2ccc(Cl)cc2)CC1)c1ccc(F)cc1", "assay": "cAMP, agonist, luciferase", "measurement": "Emax", "result": "4.4%"}
{"SMILES": "Oc1cccc(Nc2nc(-c3ccc(F)cc3F)cs2)c1", "assay": "ligand displacement, radioligand", "setting": "10 µM", "measurement": "inhibition", "result": "31.5%"}
{"SMILES": "CC1=C(C#N)C(c2ccc3c(c2)c(NC(=O)c2ccccc2C)nn3C)C(C#N)=C(C)N1", "assay": "ligand displacement, radioligand", "setting": "10 µM", "measurement": "inhibition", "result": "8.55%"}
{"SMILES": "CCN(Cc1ccccc1C(F)(F)F)C(=O)C1CCN(S(=O)(=O)c2ccc3[nH]ncc3c2)CC1", "assay": "ligand displacement, radioligand", "setting": "10 µM", "measurement": "inhibition", "result": "0%"}
{"SMILES": "COc1cc(NC(C)=O)c(Cl)cc1C(=O)Nc1nccs1", "assay": "ligand displacement, radioligand", "setting": "10 µM", "measurement": "inhibition", "result": "23.8%"}
{"SMILES": "c1ccc(N2CCN(Cc3nc4ccccc4[nH]3)CC2)nc1", "assay": "ligand displacement, radioligand", "setting": "10 µM", "measurement": "inhibition", "result": "37.9%"}
{"SMILES": "CCCNc1nc2ccccc2n1Cc1ccc(Cl)cc1", "assay": "ligand displacement", "setting": "10 µM", "measurement": "inhibition", "result": "0.33%"}
{"SMILES": "O=C1N=C(N2CCCCN2)S/C1=C\\c1ccc(F)cc1O", "assay": "ligand displacement, radioligand", "setting": "10 µM", "measurement": "inhibition", "result": "20%"}
